Source: paper PMC4382465 (The Journal of antibiotics, 2014)
Converted amounts (≈) assume the structure as drawn. Read-outs that look alike come from different tables or passages of the source.

Experiments:
[1] = molecular target: T1, MurX (Mycobacterium tuberculosis, UniProt P9WMW7); experiment: MurX enzyme inhibitory assay; format: biochemical, M. tuberculosis
T1 sequence (P9WMW7 1-359): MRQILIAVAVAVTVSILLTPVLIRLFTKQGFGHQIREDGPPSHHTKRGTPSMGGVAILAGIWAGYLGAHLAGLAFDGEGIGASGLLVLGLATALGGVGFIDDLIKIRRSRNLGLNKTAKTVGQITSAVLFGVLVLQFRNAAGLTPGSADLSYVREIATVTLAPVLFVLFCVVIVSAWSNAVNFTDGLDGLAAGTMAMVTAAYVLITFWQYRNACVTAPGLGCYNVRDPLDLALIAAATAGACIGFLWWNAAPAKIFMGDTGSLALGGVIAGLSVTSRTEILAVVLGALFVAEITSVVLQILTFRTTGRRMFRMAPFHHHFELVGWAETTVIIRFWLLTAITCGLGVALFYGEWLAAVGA

[2] = tested on: M. tuberculosis; format: cell-based, Mycobacterium tuberculosis; conditions: for time to kill Mtb completely (100%): 2× MIC: capuramycin 24.0 μg/mL; for time to kill Mtb completely (100%) / time to kill 50% of Mtb: UT-01320 3.0 μg/mL; for time to kill 50% of Mtb: 2× MIC: rifampicin 0.4, INH 1.0 (so in the source)
[3] = tested on: HepG2 human hepatoblastoma cells; experiment: Cytotoxicity assay; format: cell-based; conditions: HepG2, read-out: IC50 μg/mL HepG2 cells
[4] = tested on: non-replicating M. tuberculosis H37Rv (pFCA-luxAB); experiment: microbe, parasite or virus in culture; format: cell-based; conditions: Mycobacterium tuberculosis, read-out: MIC μg/mL (LORA)
[5] = tested on: M. tuberculosis H37Rv; experiment: MIC, microplate alamar blue assay; format: cell-based; conditions: Mycobacterium tuberculosis
[6] = molecular target: E. coli RNA polymerase (Escherichia coli, UniProt P0A8T7+P0A8V2); experiment: RNA polymerase assay; format: biochemical
Chain of E. coli RNA polymerase (P0A8V2 whole entry): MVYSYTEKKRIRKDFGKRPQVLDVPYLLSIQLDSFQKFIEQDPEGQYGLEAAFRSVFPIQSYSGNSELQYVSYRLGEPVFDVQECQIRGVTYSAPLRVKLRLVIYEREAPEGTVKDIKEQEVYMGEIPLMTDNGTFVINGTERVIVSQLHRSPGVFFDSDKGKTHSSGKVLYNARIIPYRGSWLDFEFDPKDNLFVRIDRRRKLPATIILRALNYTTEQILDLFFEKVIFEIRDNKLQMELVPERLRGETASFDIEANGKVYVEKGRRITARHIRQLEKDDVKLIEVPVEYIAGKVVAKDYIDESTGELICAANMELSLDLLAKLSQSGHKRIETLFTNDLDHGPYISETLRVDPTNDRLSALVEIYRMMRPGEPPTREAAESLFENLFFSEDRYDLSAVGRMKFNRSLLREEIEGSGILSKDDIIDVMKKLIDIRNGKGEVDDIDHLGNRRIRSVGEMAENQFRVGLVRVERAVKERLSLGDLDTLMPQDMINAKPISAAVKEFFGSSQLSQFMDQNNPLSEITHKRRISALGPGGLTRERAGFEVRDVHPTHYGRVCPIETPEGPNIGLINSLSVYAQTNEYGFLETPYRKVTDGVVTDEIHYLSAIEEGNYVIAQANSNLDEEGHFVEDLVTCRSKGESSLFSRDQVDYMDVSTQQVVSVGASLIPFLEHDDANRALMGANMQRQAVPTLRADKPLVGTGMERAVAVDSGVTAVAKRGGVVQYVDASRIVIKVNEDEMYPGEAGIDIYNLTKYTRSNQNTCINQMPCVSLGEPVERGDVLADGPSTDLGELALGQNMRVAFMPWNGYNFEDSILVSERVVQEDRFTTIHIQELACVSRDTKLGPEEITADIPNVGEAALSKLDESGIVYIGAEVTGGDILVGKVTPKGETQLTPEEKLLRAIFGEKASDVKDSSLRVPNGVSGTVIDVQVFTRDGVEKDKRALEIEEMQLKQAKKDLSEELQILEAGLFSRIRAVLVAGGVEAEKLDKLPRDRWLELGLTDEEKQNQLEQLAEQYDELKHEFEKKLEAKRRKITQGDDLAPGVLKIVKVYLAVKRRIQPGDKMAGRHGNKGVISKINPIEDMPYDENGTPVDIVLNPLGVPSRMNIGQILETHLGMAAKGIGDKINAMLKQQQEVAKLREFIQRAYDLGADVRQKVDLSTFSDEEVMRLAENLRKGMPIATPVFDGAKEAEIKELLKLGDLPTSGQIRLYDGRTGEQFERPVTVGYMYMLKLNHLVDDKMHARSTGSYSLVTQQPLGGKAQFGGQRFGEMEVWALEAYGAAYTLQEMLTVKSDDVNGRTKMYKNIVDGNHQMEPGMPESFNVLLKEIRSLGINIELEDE
Chain of E. coli RNA polymerase (P0A8T7 whole entry): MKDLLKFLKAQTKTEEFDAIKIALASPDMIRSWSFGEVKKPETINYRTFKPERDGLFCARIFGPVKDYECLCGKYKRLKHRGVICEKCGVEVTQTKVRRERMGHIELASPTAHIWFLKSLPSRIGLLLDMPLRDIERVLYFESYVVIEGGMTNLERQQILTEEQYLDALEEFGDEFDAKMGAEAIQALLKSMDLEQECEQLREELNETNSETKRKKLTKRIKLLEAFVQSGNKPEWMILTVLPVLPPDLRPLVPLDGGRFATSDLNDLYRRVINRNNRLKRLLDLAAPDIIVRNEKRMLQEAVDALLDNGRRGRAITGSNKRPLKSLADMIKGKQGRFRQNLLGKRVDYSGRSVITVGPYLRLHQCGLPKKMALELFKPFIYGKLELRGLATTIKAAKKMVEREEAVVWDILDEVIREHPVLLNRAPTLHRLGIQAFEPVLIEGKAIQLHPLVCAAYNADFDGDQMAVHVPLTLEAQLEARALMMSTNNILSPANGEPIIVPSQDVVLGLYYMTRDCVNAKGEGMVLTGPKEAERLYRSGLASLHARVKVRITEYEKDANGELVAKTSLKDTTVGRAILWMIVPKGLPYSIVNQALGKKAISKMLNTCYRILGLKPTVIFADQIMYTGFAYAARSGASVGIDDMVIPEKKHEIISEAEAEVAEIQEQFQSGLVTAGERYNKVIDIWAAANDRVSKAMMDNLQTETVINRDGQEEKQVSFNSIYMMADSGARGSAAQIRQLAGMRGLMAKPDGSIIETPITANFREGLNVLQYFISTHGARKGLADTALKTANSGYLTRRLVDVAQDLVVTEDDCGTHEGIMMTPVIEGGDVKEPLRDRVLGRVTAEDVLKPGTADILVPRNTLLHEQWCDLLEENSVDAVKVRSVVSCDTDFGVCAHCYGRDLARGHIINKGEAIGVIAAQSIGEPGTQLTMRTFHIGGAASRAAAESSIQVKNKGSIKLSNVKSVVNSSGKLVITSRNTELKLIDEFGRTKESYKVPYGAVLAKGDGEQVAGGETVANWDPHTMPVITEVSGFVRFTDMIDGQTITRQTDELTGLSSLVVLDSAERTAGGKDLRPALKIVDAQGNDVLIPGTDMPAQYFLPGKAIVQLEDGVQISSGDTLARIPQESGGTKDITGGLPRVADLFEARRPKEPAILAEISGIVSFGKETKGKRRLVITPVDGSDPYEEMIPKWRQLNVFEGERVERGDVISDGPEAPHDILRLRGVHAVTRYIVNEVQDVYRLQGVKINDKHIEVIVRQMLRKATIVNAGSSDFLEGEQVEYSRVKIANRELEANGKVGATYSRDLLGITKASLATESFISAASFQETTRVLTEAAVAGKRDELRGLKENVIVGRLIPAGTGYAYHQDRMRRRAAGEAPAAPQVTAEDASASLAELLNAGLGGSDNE
Chain of E. coli RNA polymerase (P0A7Z4 whole entry partner): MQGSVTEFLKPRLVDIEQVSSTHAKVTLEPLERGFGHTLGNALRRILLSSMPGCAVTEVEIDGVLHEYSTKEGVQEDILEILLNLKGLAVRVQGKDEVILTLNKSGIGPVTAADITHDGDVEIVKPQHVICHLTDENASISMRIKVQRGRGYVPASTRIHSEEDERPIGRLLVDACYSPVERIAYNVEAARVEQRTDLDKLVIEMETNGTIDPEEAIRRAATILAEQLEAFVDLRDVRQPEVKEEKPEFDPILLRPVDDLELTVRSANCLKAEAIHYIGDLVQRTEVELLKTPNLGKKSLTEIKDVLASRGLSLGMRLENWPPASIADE
Chain of E. coli RNA polymerase (P0A800 whole entry partner): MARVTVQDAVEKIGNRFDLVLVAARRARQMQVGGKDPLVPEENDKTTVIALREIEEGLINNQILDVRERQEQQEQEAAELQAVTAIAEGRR

[7] = tested on: Mtb; experiment: Micro dilution broth checkerboard; format: cell-based, Mycobacterium tuberculosis
[8] = tested on: M. smegmatis ATCC607; experiment: MIC, broth dilution; format: cell-based, Mycobacterium smegmatis; conditions: M. smegmatis ATCC607, broth dilution method
[9] = tested on: E. coli ATCC 25019; experiment: MIC, broth dilution; format: cell-based; conditions: Escherichia coli, ATCC25019
[10] = tested on: E. faecium ATCC 349; experiment: MIC, broth dilution; format: cell-based; conditions: Enterococcus faecium, ATCC349
[11] = molecular target: Mtb serine/threonine kinase PknB (Mycobacterium tuberculosis, UniProt P9WI81); experiment: Ser/Thr protein kinase assay; format: biochemical, M. tuberculosis
Chain of Mtb serine/threonine kinase PknB (P9WI81 whole entry): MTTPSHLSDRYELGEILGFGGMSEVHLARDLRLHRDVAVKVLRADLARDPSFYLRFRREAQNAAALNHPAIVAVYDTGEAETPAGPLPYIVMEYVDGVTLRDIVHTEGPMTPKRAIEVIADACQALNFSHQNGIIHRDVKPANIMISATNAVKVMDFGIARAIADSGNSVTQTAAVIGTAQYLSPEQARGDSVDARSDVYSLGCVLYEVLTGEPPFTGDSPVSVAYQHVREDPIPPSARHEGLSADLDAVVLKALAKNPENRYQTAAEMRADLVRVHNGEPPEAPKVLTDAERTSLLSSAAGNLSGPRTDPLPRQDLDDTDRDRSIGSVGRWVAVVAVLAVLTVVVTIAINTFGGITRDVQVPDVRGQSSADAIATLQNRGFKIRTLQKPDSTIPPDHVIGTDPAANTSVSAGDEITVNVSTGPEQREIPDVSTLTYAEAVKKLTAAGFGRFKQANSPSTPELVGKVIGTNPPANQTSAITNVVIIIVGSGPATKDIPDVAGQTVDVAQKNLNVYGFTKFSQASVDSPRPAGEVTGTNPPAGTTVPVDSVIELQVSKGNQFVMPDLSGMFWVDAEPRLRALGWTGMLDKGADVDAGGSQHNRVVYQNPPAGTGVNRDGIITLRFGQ

[12] = tested on: P. aeruginosa ATCC 27853; experiment: MIC, broth dilution; format: cell-based; conditions: Pseudomonas aeruginosa, ATCC27853
[13] = molecular target: DNA gyrase (Escherichia coli, UniProt P0AES4+P0AES6); experiment: DNA topoisomerase II - DNA supercoiling assay; format: biochemical
Chain of DNA gyrase (P0AES4 whole entry, one chain of several): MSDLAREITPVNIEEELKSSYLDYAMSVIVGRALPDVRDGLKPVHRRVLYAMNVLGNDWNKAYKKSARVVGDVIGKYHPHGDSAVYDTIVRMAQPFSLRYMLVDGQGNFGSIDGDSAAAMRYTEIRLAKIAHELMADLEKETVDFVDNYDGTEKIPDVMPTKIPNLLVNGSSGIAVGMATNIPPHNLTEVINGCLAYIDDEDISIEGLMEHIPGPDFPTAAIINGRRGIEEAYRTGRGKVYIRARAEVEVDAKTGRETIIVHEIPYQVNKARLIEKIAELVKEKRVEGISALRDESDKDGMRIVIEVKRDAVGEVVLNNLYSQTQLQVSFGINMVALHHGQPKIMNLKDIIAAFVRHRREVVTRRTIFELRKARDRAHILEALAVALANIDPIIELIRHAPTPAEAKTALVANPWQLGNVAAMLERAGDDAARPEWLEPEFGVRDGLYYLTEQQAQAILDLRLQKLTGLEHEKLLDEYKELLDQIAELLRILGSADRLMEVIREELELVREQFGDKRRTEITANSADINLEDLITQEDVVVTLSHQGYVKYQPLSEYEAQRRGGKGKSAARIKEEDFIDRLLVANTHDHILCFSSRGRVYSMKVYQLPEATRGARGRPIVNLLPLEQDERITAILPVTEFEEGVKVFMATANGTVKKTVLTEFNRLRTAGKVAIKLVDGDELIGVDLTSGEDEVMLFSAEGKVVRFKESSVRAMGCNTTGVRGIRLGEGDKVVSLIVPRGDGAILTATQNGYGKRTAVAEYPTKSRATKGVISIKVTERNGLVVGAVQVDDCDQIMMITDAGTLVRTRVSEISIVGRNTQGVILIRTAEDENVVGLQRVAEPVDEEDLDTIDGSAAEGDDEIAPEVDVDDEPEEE

[14] = molecular target: bacterial RNA polymerases; experiment: RNA polymerase assays, enzyme not given; format: biochemical; conditions: read-out: IC50, bacterial RNA polymerases; abstract
[15] = molecular target: S. aureus RNA polymerase (Staphylococcus aureus, UniProt P47768+Q2G0N5); experiment: RNA polymerase assay; format: biochemical
[16] = molecular target: M. smegmatis RNA polymerase (Mycolicibacterium smegmatis, UniProt A0QS66+P60281); experiment: RNA polymerase assay; format: biochemical
[17] = molecular target: T2, Mtb serine/threonine kinase PKnA (Mycobacterium tuberculosis, UniProt P9WI83); experiment: Ser/Thr protein kinase assay; format: biochemical, M. tuberculosis
T2 sequence (P9WI83 1-431): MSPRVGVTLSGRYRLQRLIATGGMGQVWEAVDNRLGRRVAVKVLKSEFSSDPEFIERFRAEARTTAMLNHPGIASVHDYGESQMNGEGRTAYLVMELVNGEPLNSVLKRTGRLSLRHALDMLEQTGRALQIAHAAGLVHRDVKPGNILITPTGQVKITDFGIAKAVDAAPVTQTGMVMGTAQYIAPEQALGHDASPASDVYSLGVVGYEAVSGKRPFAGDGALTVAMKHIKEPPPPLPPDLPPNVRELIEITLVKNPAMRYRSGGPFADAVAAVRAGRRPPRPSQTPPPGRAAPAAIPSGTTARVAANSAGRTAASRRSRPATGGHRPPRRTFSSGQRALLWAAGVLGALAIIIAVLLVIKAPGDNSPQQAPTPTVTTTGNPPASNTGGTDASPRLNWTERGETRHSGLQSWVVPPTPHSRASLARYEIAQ

[18] = Cytotoxicity assay; format: cell-based; conditions: monkey, Vero monkey kidney cells (ATCC CCL-81)
How it was run: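 Vero kidney cells grown in 96-well plates in ATCC-formulated Eagle's Minimum Essential Medium and exposed to test compound. Each plate includes reference drugs of known toxicity as controls. Cytopathic effect is read by MTT assay after incubation, and IC50 is reported.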

[19] = tested on: menaquinone biosynthesis; format: biochemical
[20] = tested on: electron transport systems; experiment: Inhibition of electron transport systems; format: cell-based

With `COC1C(O)C(n2ccc(=O)[nH]c2=O)OC1C(OC1OC(C(=O)NC2CCCCNC2=O)=CC(O)C1O)C(N)=O` (stereo not drawn) [Capuramycin (1), 6-{Carbamoyl-[5-(2,4-dioxo-3,4-dihydro-2H-pyrimidin-1-yl)-4-hydroxy-3-methoxy-tetrahydro-furan-2-yl]-methoxy}-4,5-dihydroxy-5,6-dihydro-4H-pyran-2-carboxylic acid (2-oxo-azepan-3-yl)-amide] the IC50 [1] was 127 nM, the “time to kill Mtb completely (100%)” value [2] was 2 days and the “log10 CFU/mL reduction” value ([2]; in 1 day, 24.0 μg/mL (2× MIC)) was ≥ 3.0 log10 CFU/mL. The IC50 [3] was > 400 µg/mL and the MIC [4] was > 100 µg/mL.

With `CC[C@@H](CO)NCCN[C@@H](CC)CO` [Ethambutol (EMB), Ethambutol] the MIC ([5]; read-out: MIC μg/mL (MABA)) was 0.78 µg/mL (≈ 3.82 µM), the IC50 [3] was > 400 µg/mL and the MIC [4] was > 100 µg/mL.

With `NNC(=O)c1ccncc1` [Isoniazid (INH), Isoniazid] the MIC [5] was 0.04 to 0.1 µg/mL (≈ 0.292 to 0.729 µM), the MIC ([5]; read-out: MIC μg/mL (MABA)) was 0.04 to 0.1 µg/mL (≈ 0.292 to 0.729 µM) and the IC50 [3] was > 400 µg/mL. For the same compound, the MIC [4] was > 100 µg/mL.

For `CO[C@H]1/C=C/O[C@@]2(C)Oc3c(C)c(O)c4c(O)c(c(/C=N/N5CCN(C)CC5)c(O)c4c3C2=O)NC(=O)/C(C)=C\C=C\[C@H](C)[C@H](O)[C@@H](C)[C@@H](O)[C@@H](C)[C@H](OC(C)=O)[C@@H]1C` [Rifampicin (RFP), Rifampicin], the MIC [5] was 0.2 µg/mL (≈ 0.243 µM), the MIC ([5]; read-out: MIC μg/mL (MABA)) was 0.2 µg/mL (≈ 0.243 µM) and the “time to kill 50% of Mtb” value [2] was “over 7 days”. For the same compound, the IC50 [3] was > 400 µg/mL and the IC50 [6] was 120 nM.

In the case of `COC1C(O)C(n2ccc(=O)[nH]c2=O)OC1C(OC1OC(C(=O)Nc2ccc(F)c(F)c2)=CC(O)C1O)C(N)=O` (stereo not drawn) [SQ 641 (2), 6-{Carbamoyl-[5-(2,4-dioxo-3,4-dihydro-2H-pyrimidin-1-yl)-4-hydroxy-3-methoxy-tetrahydro-furan-2-yl]-methoxy}-4,5-dihydroxy-5,6-dihydro-4H-pyran-2-carboxylic acid (3,4-difluoro-phenyl)-amide], the IC50 [1] is reported as 98 nM, the IC50 [3] is reported as > 400 µg/mL and the “MIC (μg/mL) CA and CB (concentration in combination)” value (shortened to “MIC (μg/mL) CA and CB”) ([7]; pair SQ 641 0.10 + UT-01320 0.08) is reported as 0.10 µg/mL. The “MIC (μg/mL) CA and CB” value ([7]; pair SQ 641 0.10 + UT-01320 0.16) was 0.10 µg/mL, the “MIC (μg/mL) CA and CB” value ([7]; pair SQ 641 0.10 + UT-01320 0.32) was 0.10 µg/mL and the “MIC (μg/mL) CA and CB” value ([7]; pair SQ 641 0.10 + UT-01320 0.645) was 0.10 µg/mL. For the same compound, the “MIC (μg/mL) CA and CB” value ([7]; pair SQ 641 0.10 + UT-01320 1.29) was 0.10 µg/mL and the MIC [4] was > 100 µg/mL.

With `COC1C(C(OC2OC(C(=O)NC3CCCCNC3=O)=CC(O)C2O)C(N)=O)OC(n2ccc(=O)[nH]c2=O)C1OC` (stereo not drawn) [UT-01320 (3), 6-{Carbamoyl-[5-(2,4-dioxo-3,4-dihydro-2H-pyrimidin-1-yl)-3,4-dimethoxy-tetrahydro-furan-2-yl]-methoxy}-4,5-dihydroxy-5,6-dihydro-4H-pyran-2-carboxylic acid (2-oxo-azepan-3-yl)-amide] the “MIC” value [8] was >200 µg/mL, the MIC [9] was > 200 µg/mL and the MIC [10] was > 200 µg/mL. The IC50 [1] was > 100000 nM, the “MurX enzyme inhibitory activity” value [1] was “did not interfere with MurX” and the “MurX enzyme inhibitory activity” value ([1]; listed as 3) was “did not exhibit MurX enzyme inhibitory activity even at high concentrations”. The MIC [5] was 1.5 µg/mL (≈ 2.57 µM), the “inhibition of Mtb serine/threonine kinase PknB” value [11] was “did not inhibit” and the “time to kill Mtb completely (100%)” value [2] was ≤ 5 days. For the same compound, the “time to kill 50% of Mtb” value [2] was ≤ 3 days, the “time to kill 100% of Mtb” value ([2]; 4× MIC: UT-01320 6.0 μg/mL) was ≤ 3 days and the IC50 [3] was > 400 µg/mL. For the same compound, the MIC [12] was > 200 µg/mL, the “inhibition of DNA gyrase” value [13] was “did not inhibit” and the IC50 [14] was 100 to 150 nM. It also gave an IC50 [15] of 100 to 150 nM, an IC50 [6] of 100 to 150 nM and an MIC [4] of 2.58 µg/mL (≈ 4.42 µM). The IC50 [16] was 100 to 150 nM, the “inhibition of Mtb serine/threonine kinase PKnA” value [17] was “did not inhibit” and the IC50 [18] was > 400 µg/mL. For the same compound, the “inhibition of menaquinone biosynthesis” value [19] was “did not inhibit” and the “inhibition of electron transport systems” value [20] was “did not inhibit”.
